High-throughput results as filed in PubChem BioAssay.
PostGolgi yeast = phenotypic screen on post-Golgi transport, primary screen; post-Golgi transport phenotypic cell assay; inhibition, % at 10 µM; 98,000 compounds, 0.9% hits;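 note: yeast cells grown in 1536-well plates; yeast grown about 18 h at 30C before absorbance read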
Ecoli tolC = growth inhibitors of E. coli tolC mutant, primary screen, strain BW25113 ΔtolC::kan, 384-well. OD615. growth inhibition, % at 10 µM (by protocol). 65,000 compounds, 2.2% hits;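 active = growth inhibition at or above a cutoff equal to the mean over every tested compound plus 3 SD, cut at about 60% in these data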;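 note: growth measured after 20 h incubation at 37 °C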
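test system = E. coli BW25113 ΔtolC::kan bacteria | medium = LB with kanamycin 50 µg/mL | signal = OD at 615 nm | schedule = 37 °C, 20 h exposure | evaluation = % inhibition of E. coli growth | compound dosing = one dose of 10 µM final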
E coli WT exp = growth inhibitors of wild-type E. coli, primary screen, strain BW25113, expanded library, OD600; 98,000 compounds, 0.15% hits; AID 710, 2007; growth inhibition, % at 100 µM; OD600 absorbance;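 active = growth inhibition above about 50% at one test dose, limit read from the data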;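 note: growth measured after 20 h incubation at 37 °C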
Cav32 inh = Cav3.2 calcium influx blockers – cell-based, Fluo-4 calcium fluorescence, FDSS, MLSMR library, primary screen; Voltage-dependent T-type calcium channel subunit alpha-1H (Homo sapiens), O95180; Cav3.2-expressing cells; hits give low values; B-score at 10 µM; 100,000 compounds, 4% hits; AID 449739, 2010;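 active = single-dose well whose peak fluorescence ratio is a statistical outlier from its plate by either plate-standardised score or position-corrected B-score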
PostGolgi ctrl = growth inhibition of yeast control strain, primary screen, counter-screen for post-Golgi transport modulator project; AID 738, 2007; inhibition, % at 10 µM; efflux-deficient yeast background strain, growth absorbance A615, 16 h; 98,000 compounds, 5% hits
Large screens that a line does not name were inactive. The list is not random: actives were taken first. Their share in the collection is about 8.4%. Cut-off read from the data, not from the text of the source, unless noted: active = inhibition above about 30%; inactive = the rest.

Cc1ccc(S(=O)(=O)/N=C(\c2ccc(Cl)cc2)N2CCOCC2)cc1	none (no result: Ecoli tolC)
CC(NS(=O)(=O)c1ccccc1)C(=O)Nc1nccs1 (stereo not drawn)	none
CCOC(=O)Cc1csc(SCC(=O)/C(C#N)=C(\C)N)n1	none
Cc1ccc(C(=O)NCCSc2ccc(Cl)cc2)cc1[N+](=O)[O-]	Cav32 inh -5.8, PostGolgi ctrl 36 (no result: Ecoli tolC)
O=C(CN(Cc1ccccc1)S(=O)(=O)c1ccccc1)N/N=C/c1ccc2c(c1)OCO2	Cav32 inh -4.2 (no result: Ecoli tolC)
Cc1cc(CN2CCN(CCC#N)CC2)c(O)c(C2(C)CCCCC2)c1	PostGolgi ctrl 59
CC(CC(=O)Nc1nc2ccccc2[nH]1)c1ccccc1 (stereo not drawn)	Cav32 inh -5.7 (no result: Ecoli tolC)
COc1ccc(-c2noc(CSc3nnc(Cc4ccccc4)n3-c3ccc(Cl)cc3)n2)cc1	none (no result: Ecoli tolC)
CN(C)S(=O)(=O)c1ccc(N2CCCC2)c(C(=O)Nc2ccc(N3CCOCC3)cc2)c1	none (no result: Ecoli tolC)
O=C(Nc1ccon1)c1csc2c1CCCC2	PostGolgi ctrl 32
C=CCOC(=O)C1=C[C@H](c2cn(C(C)=O)c3ccccc23)C[C@H](OCc2ccc(CO)cc2)O1	none (no result: PostGolgi yeast, Ecoli tolC, E coli WT exp, PostGolgi ctrl)
CN(C)c1ccnc(-n2cccc2/C=N/OCc2ccc(F)cc2Cl)c1C#N	Cav32 inh -5.4, PostGolgi ctrl 34 (no result: Ecoli tolC)
C/C(=N\NC(=O)CSCc1ccc(Cl)cc1)c1ccc2c(c1)OCCO2	PostGolgi ctrl 31 (no result: Ecoli tolC)
COc1ccc(/C=N/NC(=O)c2nc(-c3ccccc3)cc(-c3ccccc3)n2)cc1	Cav32 inh -7.2, PostGolgi ctrl 31 (no result: Ecoli tolC)
COc1ccc(-n2c(SCC(=O)Nc3nc(C)cs3)nnc2-c2ccoc2C)cc1	Cav32 inh -6.5 (no result: PostGolgi yeast, Ecoli tolC, E coli WT exp, PostGolgi ctrl)
CC(C)Cn1c(C(C)C)nc([N+](=O)[O-])c1S(=O)(=O)c1ccc(F)cc1	none (no result: Ecoli tolC)
O=C(Nc1ccccc1)N1CCCC1	none (no result: Ecoli tolC)
Cc1ccccc1NC(=O)C1(NC(=O)c2cccc(N3C(=O)CSC3c3ccccc3)c2)CCCCC1 (stereo not drawn)	Cav32 inh -10 (no result: Ecoli tolC)
CN(C(=O)c1cnccn1)c1nnc(-c2cccnc2)s1	none (no result: PostGolgi yeast, E coli WT exp, Cav32 inh, PostGolgi ctrl)
Cn1c2ccccc2c2ncn(CCC3=CCCCC3)c(=O)c21	PostGolgi ctrl 34
CCN(C(=O)COC(=O)c1ccc(OCc2c(C)noc2C)cc1)c1ccccc1	none (no result: Ecoli tolC)
CC1CCOC2(O1)C(=O)N(CN1CCN(c3ccccc3F)CC1)c1ccccc12 (stereo not drawn)	none (no result: Cav32 inh)
COc1ccc(C(=O)N(Cc2nc(-c3ccc(C)cc3)no2)C2CCCCC2)cc1OC	Cav32 inh -4
O=C(O)CCC(=O)CCC(=O)c1ccccc1	none
CCCCN(CCCNC(=O)c1c(C)cc(=O)oc1C)c1ccccc1	PostGolgi ctrl 32
COC(=O)c1sccc1NC(=O)c1ccc(C)s1	none (no result: PostGolgi yeast, Ecoli tolC, E coli WT exp, PostGolgi ctrl)
O=C(CSc1nnc(COc2ccc(Cl)cc2)o1)N1c2ccccc2CCc2ccccc21	PostGolgi ctrl 31 (no result: Ecoli tolC)
O=C(NCc1ccc(OC(F)(F)F)cc1)C1CC(c2cccc(F)c2)=NO1 (stereo not drawn)	Cav32 inh -3.15 (no result: PostGolgi yeast, Ecoli tolC, E coli WT exp, PostGolgi ctrl)
O=C(NCc1ccccc1)c1ccc(Oc2ccc(C(=O)NCc3ccccc3)cc2)cc1	none (no result: Ecoli tolC)
COC(=O)c1cc(NC(=O)c2cccc(C(F)(F)F)c2)c(=O)oc1C/C=N/OCc1cccc(Cl)c1Cl	Cav32 inh -4.6 (no result: Ecoli tolC)
O=C(c1cc(-c2ccc(Cl)cc2)n(-c2cc(Cl)ccc2Cl)n1)N1CCOCC1	PostGolgi ctrl 43 (no result: Ecoli tolC)
Cc1[nH]nc(-c2ccc(OCc3cnn(-c4ccccc4)c3)cc2O)c1Oc1ccc(F)cc1	none (no result: Ecoli tolC)
CC1=C(C(=O)Nc2ccc([N+](=O)[O-])cc2)C(c2cccc(C(F)(F)F)c2)NC(=S)N1c1ccccc1 (stereo not drawn)	Cav32 inh -6.7 (no result: Ecoli tolC)
CCN(CCCNC(=O)CCc1nc(-c2ccc(C)cc2)no1)c1cccc(C)c1	Ecoli tolC 91, Cav32 inh -8.1, PostGolgi ctrl 36
CCCn1c(SCC#N)nc2c(c1=O)C1(CCCC1)Cc1ccccc1-2	Cav32 inh -4.2
COc1cccc(CNC(=O)C2CCN(S(=O)(=O)c3c(C)nn(C)c3C)CC2)c1	none
CCOC(=O)C1=C(C)NC2=C(C(=O)CCC2)C1c1cn(Cc2ccc(Cl)cc2Cl)nc1-c1ccccc1 (stereo not drawn)	none (no result: Ecoli tolC, Cav32 inh)
Cc1ccc(O)c(Sc2cc(C)ccc2O)c1	none (no result: Cav32 inh)
O=C(/C=C/c1cccc(Cl)c1)c1nc2ccccc2[nH]1	PostGolgi yeast 100, PostGolgi ctrl 93 (no result: Ecoli tolC)
